Assay [1] addresses T1, Estrogen receptor (Homo sapiens, UniProt P03372).
T1 sequence (P03372 whole entry): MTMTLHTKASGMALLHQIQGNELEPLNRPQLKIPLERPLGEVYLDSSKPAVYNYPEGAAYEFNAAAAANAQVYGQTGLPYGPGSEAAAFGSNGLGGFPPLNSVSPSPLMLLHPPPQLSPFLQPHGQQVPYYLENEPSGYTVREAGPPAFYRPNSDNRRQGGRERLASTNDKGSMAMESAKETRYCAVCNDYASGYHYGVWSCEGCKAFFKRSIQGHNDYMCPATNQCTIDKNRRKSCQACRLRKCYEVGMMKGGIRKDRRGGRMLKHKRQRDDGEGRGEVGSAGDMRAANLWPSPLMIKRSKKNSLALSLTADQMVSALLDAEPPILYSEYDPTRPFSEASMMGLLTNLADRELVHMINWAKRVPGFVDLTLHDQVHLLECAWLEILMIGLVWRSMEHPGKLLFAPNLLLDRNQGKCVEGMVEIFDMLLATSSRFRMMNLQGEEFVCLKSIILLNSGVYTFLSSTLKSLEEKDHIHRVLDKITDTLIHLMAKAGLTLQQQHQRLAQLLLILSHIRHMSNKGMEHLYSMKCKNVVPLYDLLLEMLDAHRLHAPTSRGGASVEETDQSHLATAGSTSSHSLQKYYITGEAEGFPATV
As to the kind of experiment: Binding affinity for estrogen receptor (ER) alpha of MCF-7 cell cytosol incubated with 2 nM [3H]estradiol. It is filed as cell-based. The method, boiled down:
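Cytosol from MCF-7 cells, which express only the ERα isoform, incubated with 2 nM [3H]-estradiol and unlabeled ligand at eight concentrations from 10 nM to 10 µM. IC50 derived by iterative curve fitting, and Ki calculated using a Kd of 0.1 nM.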

For assay [2], the system named is T47D. As to the kind of experiment: Tested for cytotoxicity towards T47D cell line (human breast cancer). The assay is classed as functional, cell-based.
Assay [3] relates to A549. As to the kind of experiment: Tested for cytotoxicity towards A549 cell line (human lung carcinoma). It is filed as functional, cell-based.
The test system of assay [4] is MCF7. Kind of assay: Tested for cytotoxicity towards MCF-7 cell line (human breast cancer). The assay is classed as functional, cell-based.
For assay [5], the target named is T2, Aryl hydrocarbon receptor (Oryctolagus cuniculus, UniProt O02747).
T2 sequence (O02747 whole entry): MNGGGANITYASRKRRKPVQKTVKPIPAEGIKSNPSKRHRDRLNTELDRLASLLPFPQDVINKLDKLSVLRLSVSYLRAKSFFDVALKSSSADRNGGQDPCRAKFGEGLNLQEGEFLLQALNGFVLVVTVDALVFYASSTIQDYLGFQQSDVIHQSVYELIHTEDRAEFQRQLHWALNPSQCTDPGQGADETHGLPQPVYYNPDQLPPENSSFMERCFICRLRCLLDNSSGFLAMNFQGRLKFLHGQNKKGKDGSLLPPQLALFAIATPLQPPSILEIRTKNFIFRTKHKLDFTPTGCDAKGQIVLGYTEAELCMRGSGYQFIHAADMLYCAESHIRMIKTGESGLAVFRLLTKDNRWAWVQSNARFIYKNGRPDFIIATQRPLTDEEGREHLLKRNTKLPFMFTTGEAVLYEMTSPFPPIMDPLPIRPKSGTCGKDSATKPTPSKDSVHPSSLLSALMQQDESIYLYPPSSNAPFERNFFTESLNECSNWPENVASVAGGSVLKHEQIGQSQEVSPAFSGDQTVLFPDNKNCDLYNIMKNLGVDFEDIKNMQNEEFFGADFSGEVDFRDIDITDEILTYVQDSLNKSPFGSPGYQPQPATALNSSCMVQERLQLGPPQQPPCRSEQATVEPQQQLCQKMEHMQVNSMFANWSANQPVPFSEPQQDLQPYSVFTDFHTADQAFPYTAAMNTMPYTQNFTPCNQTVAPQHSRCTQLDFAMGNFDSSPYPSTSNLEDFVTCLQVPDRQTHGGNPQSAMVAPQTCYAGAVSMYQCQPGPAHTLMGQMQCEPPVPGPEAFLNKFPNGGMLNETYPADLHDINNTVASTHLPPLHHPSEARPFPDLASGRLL
As to the kind of experiment: Binding affinity for aryl hydrocarbon receptor (AhR) of rabbit liver cytosol incubated with 0.2 nM [3H]-TCDD; Antagonist. The method, boiled down: (§1)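 Rabbit liver cytosol incubated with 0.2 nM [3H]-TCDD plus unlabeled ligand at 12 concentrations spanning 0.1 nM to 1 µM. Competitive displacement measured, and IC50 obtained by iterative curve fitting.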

In assay [6] the target is T1, Estrogen receptor. Kind of assay: Binding affinity for estrogen receptor (ER) alpha of MCF-7 cell cytosol incubated with 2 nM [3H]estradiol; Agonist. The assay is classed as cell-based. In short, it runs like this:
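ERα-only cytosol from MCF-7 cells, incubated with 2 nM [3H]-estradiol and eight concentrations (10 nM–10 µM) of unlabelled ligand. IC50 came from iterative curve fitting, and Ki was calculated using Kd 0.1 nM. Agonist status: stimulation of ERE-driven luciferase in MELN reporter cells after 8 h, with or without 1 nM 17β-estradiol; luciferase activity was the read-out.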

Assay [7] concerns T47D. As to the kind of experiment: Tested for cytotoxicity towards T47D cell line (human breast cancer); Not active. The assay is classed as functional, cell-based.
The test system of assay [8] is MCF7. Kind of assay: Tested for cytotoxicity towards MCF-7 cell line (human breast cancer); Not active. The assay is classed as functional, cell-based.
Assay [9] concerns A549. Kind of assay: Tested for cytotoxicity towards A549 cell line (human lung carcinoma); Not active. It is filed as functional, cell-based.
For assay [10], the target named is T2, Aryl hydrocarbon receptor. As to the kind of experiment: Binding affinity for aryl hydrocarbon receptor (AhR) of rabbit liver cytosol incubated with 0.2 nM [3H]-TCDD; Agonist. The method, boiled down: as §1

Broadly, the Ki is a measure of affinity in units of concentration, obtained from inhibition or displacement. High values mean weaker binding, low ones tighter binding. As for `COc1cc(/C=C\c2ccc(F)cc2)cc(OC)c1`, the results for the Ki (on Estrogen receptor [1]; in assay [5]) were over 100000 nM and 96 nM, respectively. Also, the Concentration in the assay with T47D [2], in the assay on A549 [3] and in the assay on MCF7 [4] was over 10 µM throughout.
In the case of `CCOc1ccc(/C=C/c2cc(OC)cc(OC)c2)cc1`, the Concentration in the assay on T47D [2], in the assay with A549 [3] and with MCF7 [4] was under 0.1 µM each time. In addition, the Ki in assay [5] was found to be 5 nM; at Estrogen receptor [6] it was 381 nM.
Turning to `FC(F)(F)c1ccc(/C=C/c2cc(C(F)(F)F)cc(C(F)(F)F)c2)cc1`, the Ki on Estrogen receptor [1] was over 100000 nM; in assay [5], 2.1 nM. Moreover, the Concentration in the assay with T47D [7], with MCF7 [8] and in the assay with A549 [9] was over 10 µM each time.
For `Clc1ccc(/C=C\c2cc(Cl)cc(Cl)c2)cc1`, the Ki at Estrogen receptor [1] is over 100000 nM; in assay [5], 13 nM. Further, the Concentration with T47D [2], with A549 [3] and in the assay with MCF7 [4] was under 100 µM each time.
Regarding `FC(F)(F)c1ccc(/C=C\c2cc(Cl)cc(Cl)c2)cc1`, the Ki at Estrogen receptor [1] is over 100000 nM; in assay [5] it was 14 nM. Moreover, the Concentration in the assay with T47D [7], with MCF7 [8] and with A549 [9] was over 10 µM throughout.
As to `COc1cc(/C=C/c2ccc(F)cc2)cc(OC)c1`, the Ki at Estrogen receptor [1] is over 100000 nM; in assay [5], 3.1 nM. In addition, the Concentration in the assay with T47D [2], in the assay on A549 [3] and with MCF7 [4] was over 10 µM each time.
Consider `FC(F)(F)c1cccc(/C=C/c2cc(Cl)cc(Cl)c2)c1`, for which the Ki on Estrogen receptor [1] is over 100000 nM; in [5] it was 6.8 nM. The Concentration with T47D [7], in the assay on MCF7 [8] and with A549 [9] was over 10 µM each time.
With `COc1ccc(/C=C\c2cc(OC)cc(OC)c2)cc1` [8Z-3,4',5-TRIMETHOXYSTILBENE], the figures for the Ki (in [5]; at Estrogen receptor [6]) were 75 nM and 132 nM, respectively.
Consider `CCOc1ccc(/C=C\c2cc(OC)cc(OC)c2)cc1`, for which the Concentration in the assay on T47D [2], in the assay with A549 [3] and in the assay on MCF7 [4] was under 0.1 µM throughout. The values for the inhibitory constant (Ki) (in assay [5]; on Estrogen receptor [6]) were 65 nM and 136 nM, respectively.
With `FC(F)(F)c1ccc(/C=C/c2cc(Cl)cc(Cl)c2)cc1`, the Ki on Estrogen receptor [1] is over 100000 nM; in assay [10] it was 0.2 nM. In addition, the Concentration in the assay on T47D [7], in the assay with MCF7 [8] and with A549 [9] was over 10 µM throughout.
Regarding `Clc1ccc(/C=C/c2cc(Cl)cc(Cl)c2)cc1`, the Ki at Estrogen receptor [1] was over 100000 nM; in assay [5] it was 1.2 nM. For the same compound, the Concentration in the assay with T47D [7], in the assay on MCF7 [8] and in the assay on A549 [9] was over 10 µM each time.
Turning to `FC(F)(F)c1cccc(/C=C\c2cc(Cl)cc(Cl)c2)c1`, the Ki at Estrogen receptor [1] is over 100000 nM; in [5], 19 nM. The Concentration with T47D [7], in the assay with MCF7 [8] and with A549 [9] was over 10 µM in each case.
As for `COc1ccc(/C=C\c2cc(Cl)cc(Cl)c2)cc1`, the Ki was over 100000 nM at Estrogen receptor [1] and 12 nM in assay [5]. In addition, the Concentration with T47D [7], in the assay on MCF7 [8] and in the assay with A549 [9] was over 10 µM each time.
`Fc1ccc(/C=C\c2cc(F)cc(F)c2)cc1`: the Ki on Estrogen receptor [1] is over 100000 nM; in assay [5], 63 nM. In addition, the Concentration with T47D [7], with MCF7 [8] and in the assay with A549 [9] was over 10 µM in each case.
`FC(F)(F)c1ccc(/C=C\c2cc(C(F)(F)F)cc(C(F)(F)F)c2)cc1`: the Ki at Estrogen receptor [1] was over 100000 nM; in assay [5], 60 nM. For the same compound, the Concentration in the assay with T47D [7], in the assay on MCF7 [8] and in the assay with A549 [9] was over 10 µM each time.
As to `COc1ccc(/C=C\c2cc(F)cc(F)c2)cc1`, the Ki at Estrogen receptor [1] is over 100000 nM; in assay [5], 22 nM. For the same compound, the Concentration in the assay with T47D [7], in the assay with MCF7 [8] and with A549 [9] was over 10 µM in each case.
`Fc1ccc(/C=C/c2cc(F)cc(F)c2)cc1`: the Ki at Estrogen receptor [1] is over 100000 nM; in assay [5], 3.8 nM. The Concentration with T47D [7], with MCF7 [8] and in the assay with A549 [9] was over 10 µM throughout.
Take `COc1ccc(/C=C/c2cc(F)cc(F)c2)cc1`: the Ki at Estrogen receptor [1] is over 100000 nM; in assay [5], 9.2 nM. Moreover, the Concentration in the assay on T47D [7], in the assay with MCF7 [8] and with A549 [9] was over 10 µM in each case.
For the compound `CCCCOc1ccc(/C=C\c2cc(OC)cc(OC)c2)cc1`, the Ki was over 100000 nM on Estrogen receptor [1] and 43 nM in [5].
For `CCCCOc1ccc(/C=C/c2cc(OC)cc(OC)c2)cc1`, the Ki at Estrogen receptor [1] was over 100000 nM; in assay [5], 20 nM. For the same compound, the Concentration with T47D [2], in the assay with A549 [3] and with MCF7 [4] was over 10 µM in each case.
Turning to `COc1cccc(/C=C/c2cc(Cl)cc(Cl)c2)c1`, the Ki on Estrogen receptor [1] is over 100000 nM; in assay [5], 5.7 nM. Moreover, the Concentration in the assay with T47D [7], with MCF7 [8] and in the assay on A549 [9] was over 10 µM throughout.
Regarding `Oc1ccc(/C=C/c2cc(O)cc(O)c2)cc1` [RESVERATROL], affinity on Estrogen receptor [6] was put at a Ki of 785 nM.
Consider `COc1cccc(/C=C\c2cc(Cl)cc(Cl)c2)c1`, for which the values for the Ki (on Estrogen receptor [1]; in assay [5]) were over 100000 nM and 24 nM, respectively. The Concentration with T47D [7], in the assay on MCF7 [8] and in the assay on A549 [9] was over 10 µM each time.
`COc1ccc(/C=C/c2cc(Cl)cc(Cl)c2)cc1`: the results for the Ki (on Estrogen receptor [1]; in assay [5]) were over 100000 nM and 1.4 nM, respectively. Besides, the Concentration in the assay with T47D [7], in the assay with MCF7 [8] and with A549 [9] was over 10 µM throughout.
Consider `COc1ccc(/C=C/c2cc(OC)cc(OC)c2)cc1` [TRISMETHOXYRESVERATROL], for which the Concentration in the assay on T47D [2], in the assay on A549 [3] and in the assay on MCF7 [4] was under 100 µM in each case. Besides, the Ki in assay [5] came out at 7.7 nM; at Estrogen receptor [6], 261 nM.

Values taken from ChEMBL document CHEMBL1139491 (J Med Chem, 2005).
